Assay results gathered from unrelated publications.
Lines come from different studies, so protocols differ.

For `COc1cc2c(cc1OC)CN(CCCCn1ccc3c(OCC[18F])cccc31)C2`, the logD was 2.43 (shake flask; aqueous buffer; pH 7.4).
For `O=C(O)CN(CCCc1ccccc1)CC(=O)N[C@H](CO)Cc1c[nH]cn1`, the logD was -1.3 (shake flask; PBS; 2 h, pH 7.4).
For `CCCc1cc2c(N3CCn4c(nnc4C(F)(F)F)C3)nc(OCC[18F])nc2s1`, the logD was 2.06 (shake flask; aqueous buffer; pH 7.4).
`COCCCCCCOc1ccc(C2=N[C@@](C)(C(=O)O)CS2)c(O)c1` has a logD of 0.95 (shake flask; aqueous buffer; pH 7.4).
`Cc1noc([C@H](Cc2c[nH]cn2)NC(=O)CN(CCCc2ccccc2)CC(=O)O)n1` gave a logD of -0.84 (shake flask; PBS; 2 h, pH 7.4).
For `CC(C)CN(C[C@@H](O)[C@H](Cc1ccccc1)NC(=O)O[C@H]1CO[C@H]2OCC[C@H]21)S(=O)(=O)c1ccc(N)cc1`, the logD was 2.84 (shake flask; PBS; pH 7.4).
The logD of `N#CCc1ccccc1C#Cc1ccc(CCC(=O)O)c(F)c1` is reported as 1.41 (shake flask; PBS; pH 7.4).
With `CN1CCN(c2ccc3nc(-c4ccc5nc(-c6ccc(OCCCC(=O)Nc7ccc(CC(CN(CCN(CC(=O)O)CC(=O)O)CC(=O)O)N(CC(=O)O)CC(=O)O)cc7)cc6)[nH]c5c4)[nH]c3c2)CC1` (stereo not drawn) the logD was -0.5 (shake flask; PBS; pH 7.4).
With `C[C@]1(C(=O)O)CSC(c2ccc(OCCCCCCO)cc2O)=N1` the logD was 0.21 (shake flask; aqueous buffer; pH 7.4).
The logD of `Cc1c(C(=O)N[C@@H]2CCCC[C@@H]2O)nc(-c2ccc(Cl)cc2Cl)n1-c1ccc(OS(=O)(=O)CCC(F)(F)F)cc1` (single isomer, unassigned) is reported as over 4.3 (shake flask; aqueous buffer; pH 7.4).
`COC(=O)[C@H](Cc1c[nH]cn1)NC(=O)CN(CC(=O)O)Cc1ccccc1` has a logD of -2.05 (shake flask; PBS; 2 h, pH 7.4).
`N#Cc1c[nH]c2c(C(=O)N3CCN(CCc4ccc(F)cc4)CC3)cccc12` has a logD of 3.5 (shake flask; aqueous buffer; pH 7.4).
`Cc1c(C(=O)NN2CCCCC2)nc(-c2ccc(Cl)cc2Cl)n1-c1ccc(OS(=O)(=O)CCC(F)(F)F)cc1` has a logD of 4.9 (shake flask; aqueous buffer; pH 7.4).
`CCOCc1nc2c(N)nc3ccccc3c2n1CC(C)(C)O` has a logD of 1.14 (shake flask; PBS; pH 7.4).
With `Cc1c(C(=O)Nc2ccc(F)nc2)nc(-c2ccc(Cl)cc2Cl)n1-c1ccc(OS(=O)(=O)CCC(F)(F)F)cc1` the logD was over 4.3 (shake flask; aqueous buffer; pH 7.4).
The logD of `CCCCc1nc2c(N)nc3ccccc3c2n1Cc1ccc(N)cc1` is reported as 2.6 (shake flask; PBS; pH 7.4).
`CNC(=O)[C@H](Cc1c[nH]cn1)NC(=O)CN(CC(=O)O)Cc1ccccc1` has a logD of -2.29 (shake flask; PBS; 2 h, pH 7.4).
`Cc1c(C(=O)N[C@@H]2CCCC[C@@H]2N(C)C)nc(-c2ccc(Cl)cc2Cl)n1-c1ccc(OS(=O)(=O)CCC(F)(F)F)cc1` (relative stereo) has a logD of 3.8 (shake flask; aqueous buffer; pH 7.4).
The logD of `CNC(=O)[C@H](Cc1c[nH]cn1)NC(=O)CN(CCCc1ccccc1)CC(=O)O` is reported as -1.36 (shake flask; PBS; 2 h, pH 7.4).
For `Cc1c(C(=O)NN2CCCCC2)nc(-c2ccc(Cl)cc2Cl)n1-c1ccc(OCCC(F)(F)F)cc1`, the logD was 5.4 (shake flask; aqueous buffer; pH 7.4).
`Fc1ccc(Nc2c(-c3ccccn3)nc3ccc(C4CC4)cn23)cc1` gave a logD of 2.9 (pH 7.4).
The logD of `Cc1c(C(=O)Nc2ccc(C(F)(F)F)nc2)nc(-c2ccc(Cl)cc2Cl)n1-c1ccc(OS(=O)(=O)CCC(F)(F)F)cc1` is reported as over 4.9 (shake flask; aqueous buffer; pH 7.4).
For `CCC1=C(C)c2cc3[nH]c(cc4[nH]c(cc5nc(cc1n2)C(C)=C5CC)c(C)c4CC)c(CC)c3C`, the logD was 1.42 (shake flask; aqueous buffer; pH 9).
`Cc1c(C(=O)NN2CCCCC2)nc(-c2ccc(Cl)cc2Cl)n1-c1ccc(OS(=O)(=O)CCC(C)(C)C)cc1` has a logD of over 5.8 (shake flask; aqueous buffer; pH 7.4).
For `CN1CCN(c2ccc3[nH]c(-c4ccc5[nH]c(-c6ccc(O)cc6)nc5c4)nc3c2)CC1`, the logD was 2.2 (shake flask; PBS; pH 7.4).
`Cc1c(C(=O)NC2CCC(O)CC2)nc(-c2ccc(Cl)cc2Cl)n1-c1ccc(OS(=O)(=O)CCC(F)(F)F)cc1` (stereo not drawn) gave a logD of 4.2 (shake flask; aqueous buffer; pH 7.4).
For `CN1C(C(=O)Nc2ccccn2)=C(O)c2ccccc2S1(=O)=O`, the logD was -0.31 (shake flask; aqueous buffer; 48 h, pH 7.4).
